CTSL1 counter – Fasciola hepatica cathepsin L1 inhibitors, primary screen, counter-screen for PFM18AAP inhibitor project, biochemical, QFRET, fluorogenic peptide substrate; recombinant F. hepatica cathepsin L1, Z-Leu-Arg-MCA fluorescence; inhibition, % at 5.96 µM; 0.49% of 300,000 active; AID 1906, 2009;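 active means inhibition above the mean of all tested compounds plus 3 SD, set per screening campaign, cut at about 17% in these data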;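 further: 0% = plate median of test compound wells and 100% = 1 µM Z-Phe-Ala-diazomethylketone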
AHR act – AHR activators, primary screen, cell-based, luminescence, luciferase reporter, human. activation, % at 5 µM. 2.5% of 320,000 active. AHR-responsive luciferase reporter cells. Aryl hydrocarbon receptor (Homo sapiens), P35869. AID 2796, 2010; in the data active means activation above about 47%;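 further: 0% = vehicle wells and 100% = reference agonist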
SENP1 FRET inh – human SENP1 catalytic domain inhibitors, primary screen, biochemical, FRET, uHTS; Sentrin-specific protease 1 (Homo sapiens), Q9P0U3; recombinant SENP1 catalytic domain, CyPet-SUMO1-YPet FRET cleavage; inhibition, % at 10 µM; 0.21% of 360,000 active; AID 624204, 2012;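 active means inhibition at least 30% at 10 µM, raw YFP signal under a set limit, fluorescence ratio 0.5 to 1.5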;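 further: 0% = enzyme with DMSO and 100% = no enzyme wells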
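material = recombinant human SENP1 catalytic domain, His6-tagged | quantity = 20 pM enzyme | reagent = 25 nM SUMO1 FRET substrate | compound dosing = 10 µM single point, 0.5% DMSO | timing = 50 min enzyme reaction, room temperature, light-protected | detection = FRET, CFP and YFP emission | control set = no-enzyme low, enzyme-DMSO high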
GAA850 FXN act – FXN promoter activators, primary screen, cell-based, luciferase luminescence, HEK293 lucGAA850; HEK293 lucGAA850 FXN promoter luciferase reporter, 24 h; percent of 10 µM SAHA response; activation, % at 6 µM; 0.56% of 360,000 active; AID 540364, 2011;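 active means activation above the average of all compounds screened plus 3 SD, cutoff fixed separately per campaign, cut at about 7.5% in these data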;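 further: 0% = DMSO wells and 100% = 10 µM SAHA wells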
M18AAP inhibitor – PfM18AAP inhibitors, malaria aminopeptidase, primary screen, biochemical, QFRET, recombinant enzyme; 1.2% of 290,000 active; inhibition, % at 7.35 µM; AID 1822, 2009; H-Glu-NHMec fluorogenic cleavage;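 active means inhibition above the campaign mean inhibition over all tested compounds plus 3 SD, cut at about 28% in these data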;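 further: 0% = plate median of test compound wells and 100% = 2 mM ZnCl2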
HDAC3 inh – HDAC3 deacetylase inhibitors, primary screen, biochemical, fluorescence, cell-free homogeneous | Histone deacetylase 3 (Homo sapiens), O15379 | recombinant HDAC3, fluorogenic peptide/trypsin coupled | inhibition, % at 8.3 µM | AID 2718, 2010 | 0.15% of 320,000 active; in the data active means inhibition above about 26%, passing the limit was not always enough; inconclusive means no clear call, values can overlap the other calls
AHR act confirm – AHR activators, confirmation, cell-based, luminescence, luciferase reporter, human. shares compounds with AHR act. human cells, AHR-responsive luciferase reporter. activation, % at 9 µM. 87% of 2,300 active; in the data active means activation above about 49%;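 further: HepG2 hepatoma cells carrying a DRE-driven firefly luciferase reporter; 0% = vehicle wells and 100% = reference agonist wells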
PXR act counter – human PXR activators, counter-screen for AHR activator project, cell-based, luciferase luminescence; shares compounds with AHR act; cell-based PXR reporter; activation, % at 11.6 µM; 88% of 2,300 active; AID 434939, 2010; in the data active means activation above about 11%;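 further: human hepatoma DPX-2 cells expressing full-length human PXR; 0% = DMSO and 100% = reference agonist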
* = called active by the depositor; ? = inconclusive; . = no result given. Rows were chosen to be rich in hits. Some 4.2% of all compounds tested hit in one or more screens of this group.

SMILES	CTSL1 counter	AHR act	SENP1 FRET inh	GAA850 FXN act	M18AAP inhibitor	HDAC3 inh	AHR act confirm	PXR act counter
COc1ccccc1NC(=O)c1ccc(C(=O)Nc2ccccc2OC)nc1	-1	84*	-2	0	3	0	103*	.
COc1ccc(S(=O)(=O)N2CCC(C(=O)N[C@@H](C)C(=O)NC3CCCC3)CC2)cc1	-2	-3	0	1	-6	5	.	.
COc1cccc(NC(=O)Nc2cc(NC(=O)Nc3cccc(OC)c3)c(C)nc2C)c1	-1	91*	2	1	-2	10	50*	15*
O=C(Cn1c(=O)oc2ccccc21)Nc1nnc(N2CCCCCC2)s1	1	3	2	0	-1	-2	.	.
O=C(NC(=S)Nc1ccc(F)c(Cl)c1)C1CC1	-2	93*	0	3	10	-13	95*	.
Cn1c2ccccc2c(=O)c2cc(C#Cc3ccccn3)ccc21	2	96*	-28	5	12	-52	115*	28*
C=CCNC(=S)N/N=C(\C)c1ccc(-n2ccnc2)cc1	1	89*	1	2	-2	1	106*	19*
O=c1[nH]cnc2c1sc1nc(C(F)F)cc(-c3ccccc3)c12	.	106*	-6	0	.	7	76*	10*
O=c1cc(Nc2cccc(Br)c2)[nH]c(=O)[nH]1	-9	1	-3	2	-1	-1	.	.
CN(C)c1nc(N)nc(-c2nc3ccccc3s2)n1	2	80*	0	6	6	1	167*	.
COc1cc(C(=O)Nc2nncs2)cc(OC)c1OC	-2	16	1	0	-2	-4	.	.
Cc1nc(NC(=O)c2ccco2)sc1-c1csc(Nc2ccc(Cl)cc2Cl)n1	0	88*	-39	1	3	-6	75*	26*
COc1cccc(NC(=O)Nc2ccc3c(c2)OCO3)c1	-1	110*	1	6	-5	-9	65*	38*
COc1c(C(=O)Nc2nnc(C3CC3)s2)csc1Cl	1	113*	1	4	2	-4	157*	79*
CCCCOC(=O)Nc1nnc(/C=C/c2ccc(OC)cc2)s1	0	10	-6	3	7	5	.	.
Cc1ccc(/C=N/Nc2ccnc3cc(Cl)ccc23)c(C)c1	-2	87*	-58	-2	3	3	16	16*
CN1CCN(C(=O)C[C@@H]2C[C@H]3c4cc(NC(=O)c5cccnc5)ccc4O[C@H]3[C@H](CO)O2)CC1	.	.	-1	0	.	.	.	.
COCCN(C(=O)c1ccc2c(c1)C(=O)N(c1ccccc1Cl)C2=O)c1c(N)n(CC(C)C)c(=O)[nH]c1=O	.	.	0	0	.	.	.	.
CCOC(=O)c1oc2ccccc2c1N	-3	82*	2	4	-3	-2	122*	.
c1ccc(COc2ccc(-c3cc4nc(NCCCn5ccnc5)ccn4n3)cc2)cc1	.	.	-27	-1	.	.	.	.
CCc1c(C)c2c(C)nn(-c3ccccc3)c2[nH]c1=O	-1	97*	0	1	-7	-5	94*	24*
O=[N+]([O-])c1ccc(/C=N/N/C(=N/c2ccccn2)c2ccccn2)cc1	2	-2	0	2	11	-1	.	.
CCN1C(=O)[C@H]2[C@@H](c3ccc(OC)cc3)N[C@]3(CCCN(Cc4ccc(Br)cc4)C3=O)[C@H]2C1=O	.	.	2	-1	.	.	.	.
COc1ccc(C(=O)NN)cc1COc1ccc(Br)cc1	1	102*	2	0	5	16	90*	17*
O=C(Nc1cc(Cl)cc(Cl)c1)c1cccc(OC(F)F)c1	2	81*	0	2	7	2	94*	44*
SMILES	CTSL1 counter	AHR act	SENP1 FRET inh	GAA850 FXN act	M18AAP inhibitor	HDAC3 inh	AHR act confirm	PXR act counter
C=CCNc1nc(=S)[nH]c2cc(OC)c(OC)cc12	2	104*	-4	-2	6	-3	75*	13*
COc1ccc(C)cc1NC(=O)c1ccc2c(c1)OCO2	-3	104*	3	3	-5	-7	116*	26*
Cn1c(SCC(=O)NCc2ccccc2)nc2c([nH]c3ccccc32)c1=O	6	84*	.	.	23	-2	97*	126*
COc1ccccc1C(=O)Nc1ccc2c(c1)CN(Cc1cnc(C)s1)CC2	0	113*	-30	4	-1	3	56*	13*
CC(=O)Nc1cc(-c2ccc(N3CCN(C)CC3)cc2)cn2c(-c3ccc(S(C)(=O)=O)cc3)cnc12	.	.	22	1	.	.	.	.
CC1(Oc2ccc3ccccc3c2)CCN(Cc2cccn2-c2nccs2)C1 (centres undefined)	.	.	-1	3	.	.	.	.
COc1ccccc1NC(=O)c1c([N+](=O)[O-])c(C(C)(C)C)nn1C	-7	7	1	-1	-3	-2	.	.
Cc1cccc(NC(=S)Nc2cccc(C(F)(F)F)c2)n1	3	104*	2	4	8	-3	125*	23*
COC(=O)N/N=C\c1cc2c(cc1Br)OCO2	-1	43	-1	-1	-2	-6	.	.
O=C(Nc1sc2c(c1C(=O)O)CCCCC2)c1ccco1	2	14	2	4	1	1	.	.
COc1cccc(C(=O)Nc2cccc3ccccc23)c1OC	0	117*	1	1	-12	-2	108*	44*
CCc1ccccc1NC(=O)Nc1ccc2c(c1)OCO2	-2	87*	2	5	7	18	92*	86*
Nc1c(C(=O)c2ccccc2)oc2ccc(Br)cc12	1	79*	-95	4	2	-1	120*	12*
CCOc1ccccc1NC(=O)Nc1ccncc1	-7	139*	0	0	2	-3	86*	18*
O=C(CSc1nc2cc(Cl)ccc2s1)NCc1ccc2c(c1)OCO2	2	108*	-1	3	6	1	82*	34*
Cc1cccc(NC(=O)COc2cccc3c2CCNC3=O)c1	.	.	0	-2	.	.	.	.
